The test system of assay [1] is Canis familiaris. The assay is described as follows: Saluretic activity in the dog measured as concentration of Na+ in urinary excretion (2 animals/dose) at (dose 1.56 mg/Kg, po). It counts as functional, Canis lupus familiaris, Urine. Summed up: (§1)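 Male beagles trained to rest on a table and to accept stomach tube and catheter. Food withdrawn 24 h before, tap water ad libitum. Bladder emptied by catheter, then 20 mL/kg tap water by stomach tube. Catheterized hourly up to 8 h with 4 mL/kg water orally each time; first 2 h urine served as control. Oral dosing after second catheterization. Pooled 1–6 h urine; Na⁺/K⁺ by flame photometry, Cl⁻ argentometrically.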

The subject of assay [2] is Canis familiaris. The assay is described as follows: Diuretic activity in the dog (2 animals/dose) at (dose 1.56 mg/Kg), when administered perorally. It is filed as functional, Canis lupus familiaris, Urine. In outline:
(§2)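 Trained male beagles, fasted 24 h with tap water ad libitum. Bladder emptied by catheter, then 20 mL/kg tap water by stomach tube, with 4 mL/kg water at each hourly catheterization up to 8 h. The first 2 h of urine served as control. Oral dosing came after the second catheterization, and 1–6 h urine was pooled. Na⁺ and K⁺ were measured by flame photometry, Cl⁻ argentometrically, in mequiv/kg.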

Assay [3] concerns Canis familiaris. The assay is described as follows: Saluretic activity in the dog measured as concentration of K+ in urinary excretion (2 animals/dose) at (dose 1.56 mg/Kg, po). It is filed as functional, Canis lupus familiaris, Urine. Summed up: as §1
The test system of assay [4] is Canis familiaris. Description: Saluretic activity in the dog measured as concentration of Cl - in urinary excretion (2 animals/dose) at (dose 1.56 mg/Kg, po). It is filed as functional, Canis lupus familiaris, Urine. In outline:
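Male beagles trained to the procedures, food withdrawn 24 h before, tap water ad libitum. Bladder emptied by catheter, then 20 mL/kg tap water by stomach tube, plus 4 mL/kg orally at each hourly catheterization up to 8 h. The first 2 h of urine served as control. Compound given orally after the second catheterization. Urine from 1–6 h post-dose pooled; Na⁺ and K⁺ by flame photometry, Cl⁻ argentometrically, in mequiv/kg.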

The species named for assay [5] is Rattus norvegicus. Description: Diuretic activity in the rats, determined by a modified Lipschitz test. It is filed as functional, Urine. Summed up: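 Modified Lipschitz test: rats deprived of water 24 h, grouped in threes of similar weight in diuresis funnels. Oral dose of 50 mg/kg, suspended in 2% starch solution, by stomach tube.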
Assay [6] is filed under the species Rattus norvegicus. The assay is described as follows: Saluretic activity in the rat measured as concentration of chloride in urine. It is filed as functional. Summed up:
(§3)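 Rats deprived of food 24 h, water ad libitum, dosed 50 mg/kg by stomach tube as suspension in 2% starch, no extra water load. Groups of three in diuresis funnels; urine over first 5 h collected. Na⁺ and K⁺ by flame photometry, Cl⁻ argentometrically; expressed as mequiv/kg.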

Assay [7] is filed under the species Rattus norvegicus. The assay is described as follows: Saluretic activity in the rat measured as concentration of K+ in urine. It is filed as functional. In outline: as §3
Assay [8] in a line: It is the ratio, measured as saluretic activity in the dog as concentration of Na+ in urinary excretion (dose 1.56 mg/Kg, po) to that of K. It is filed as functional, Urine. In outline:
as §2

The nature of assay [9]: It is the ratio, measured as saluretic activity in the dog as concentration of Cl- in urinary excretion (dose 1.56 mg/Kg, po) to that of (Na+)+(K+). It is filed as functional, Urine. Summed up: as §2
Assay [10] is filed under the species Rattus norvegicus. Description: Saluretic activity in the rat measured as concentration of Na+ in urine. It counts as functional. Summed up:
as §3

Assay [11] is described as follows: It is the ratio, measured as saluretic activity in the dog as concentration of Cl- in urinary excretion (dose 1.56 mg/Kg, po) to that of (Na++K+). It counts as functional, Urine. In outline:
as §2

Take `CN(c1ccccc1)c1cc(NCCc2ccco2)c(S(=O)(=O)[O-])cc1S(N)(=O)=O.[K+]`: the Saluretic activity in assay [1] is 4.7 m equiv 6hr-1 kg-1; in assay [3], 1.08 m equiv 6hr-1 kg-1; in assay [6], 3.2 m equiv 5hr-1 kg-1; in [7], 2 m equiv 5hr-1 kg-1; in assay [10] it was 2.2 m equiv 5hr-1 kg-1. For the same compound, the Diuretic activity in [2] stood at 59.9 ml kg-1 6hr-1; in [5], 1.2 mL/kg. For the same compound, the Saldiuretic activity in assay [4] is 5.81 m equiv 6hr-1 kg-1. The Ratio came to 4.3 in [8] and 1 in [9].
Turning to `CCCCS(=O)(=O)c1cc(NCc2ccco2)c(S(=O)(=O)[O-])cc1S(N)(=O)=O.[Na+]`, the Saluretic activity in assay [1] is 4.92 m equiv 6hr-1 kg-1; in assay [6] it was 8.7 m equiv 5hr-1 kg-1; in [7], 2.2 m equiv 5hr-1 kg-1; in [10] it was 7.3 m equiv 5hr-1 kg-1. For the same compound, the Diuretic activity in [2] worked out at 65.5 ml kg-1 6hr-1; in assay [5], 3.8 mL/kg. The Saldiuretic activity in assay [3] is recorded as 0.97 m equiv 6hr-1 kg-1; in assay [4] it was 5.78 m equiv 6hr-1 kg-1. Moreover, the Ratio came to 5 in [8] and 1 in [11].
Regarding `NS(=O)(=O)c1cc(S(=O)(=O)[O-])c(NCc2ccco2)cc1Oc1cccc(Cl)c1.[K+]`, the Diuretic activity in assay [5] came out at 2 mL/kg. The Saluretic activity in assay [6] came out at 5.1 m equiv 5hr-1 kg-1; in assay [7], 2 m equiv 5hr-1 kg-1; in assay [10] it was 3.8 m equiv 5hr-1 kg-1.
Compound `N.NS(=O)(=O)c1cc(S(=O)(=O)O)c(NCc2ccco2)cc1Oc1ccccc1` gave a Diuretic activity in assay [5] of 4.2 mL/kg. The figures for the Saluretic activity in assay [6], in assay [7] and in assay [10] were 8.7 m equiv 5hr-1 kg-1, 2.4 m equiv 5hr-1 kg-1 and 6.6 m equiv 5hr-1 kg-1, respectively.
The matching figures for `NS(=O)(=O)c1cc(S(=O)(=O)[O-])c(S(=O)(=O)C2CCCCC2)cc1NCc1ccco1.[Na+]`: 0.8 mL/kg, 1 m equiv 5hr-1 kg-1, 1.1 m equiv 5hr-1 kg-1 and 0.4 m equiv 5hr-1 kg-1.
The like results for `Cc1ccc(Oc2cc(NCc3ccco3)c(S(=O)(=O)[O-])cc2S(N)(=O)=O)cc1C.[K+]` were, in that order, 1.3 mL/kg, 3.7 m equiv 5hr-1 kg-1, 1.4 m equiv 5hr-1 kg-1 and 2.2 m equiv 5hr-1 kg-1.
The like results for `CCCS(=O)(=O)c1cc(NCc2ccco2)c(S(=O)(=O)[O-])cc1S(N)(=O)=O.[Na+]` were, in that order, 2.9 mL/kg, 2.4 m equiv 5hr-1 kg-1, 1.3 m equiv 5hr-1 kg-1 and 1.8 m equiv 5hr-1 kg-1.
With `NS(=O)(=O)c1cc(S(=O)(=O)[O-])c(NCC2CCCO2)cc1Cl.[Na+]` (centres undefined), in [5], the Diuretic activity amounted to 0.4 mL/kg. Moreover, the figures for the Saluretic activity in assay [6], in [7] and in [10] were 0.5 m equiv 5hr-1 kg-1, 0.4 m equiv 5hr-1 kg-1 and 0.4 m equiv 5hr-1 kg-1, respectively.
Turning to `CN(Cc1ccco1)c1cc(Oc2ccccc2)c(S(N)(=O)=O)cc1S(=O)(=O)[O-].[K+]`, the Diuretic activity in [5] came to 1.3 mL/kg. Also, the Saluretic activity amounted to 1.7 m equiv 5hr-1 kg-1 in assay [6], 1.5 m equiv 5hr-1 kg-1 in [7] and 0.3 m equiv 5hr-1 kg-1 in [10].
In assay [5], `Nc1cc(Oc2ccccc2)c(S(N)(=O)=O)cc1S(=O)(=O)[O-].[K+]` had a Diuretic activity of 1 mL/kg. Also, the Saluretic activity in assay [6] is listed as 0.7 m equiv 5hr-1 kg-1; in [7], 1.3 m equiv 5hr-1 kg-1; in assay [10], 0.5 m equiv 5hr-1 kg-1.
As to `CCCCSc1cc(NCc2ccco2)c(S(=O)(=O)[O-])cc1S(N)(=O)=O.[K+]`, the Saluretic activity in assay [1] was 1.06 m equiv 6hr-1 kg-1; in assay [6], 3.6 m equiv 5hr-1 kg-1; in assay [7], 2.2 m equiv 5hr-1 kg-1; in assay [10], 3.6 m equiv 5hr-1 kg-1. Further, the results for the Diuretic activity in assay [2] and in [5] were 32.8 ml kg-1 6hr-1 and 2.5 mL/kg, respectively. Besides, the Saldiuretic activity in assay [3] worked out at 0.35 m equiv 6hr-1 kg-1; in assay [4], 1.43 m equiv 6hr-1 kg-1. For the same compound, the Ratio in assay [8] amounted to 3; in [9], 1.
Consider `NS(=O)(=O)c1cc(S(=O)(=O)[O-])c(NCc2ccco2)cc1SC1CCCCC1.[K+]`, for which the Saluretic activity is listed as 0.27 m equiv 6hr-1 kg-1 in assay [1], 1.9 m equiv 5hr-1 kg-1 in assay [6], 0.5 m equiv 5hr-1 kg-1 in assay [7] and 1.4 m equiv 5hr-1 kg-1 in assay [10]. The Diuretic activity in [2] is 32.6 ml kg-1 6hr-1; in assay [5], 0.8 mL/kg. Also, the Saldiuretic activity is reported as 0.07 m equiv 6hr-1 kg-1 in assay [3] and 0.32 m equiv 6hr-1 kg-1 in assay [4]. Moreover, the Ratio in assay [8] was determined as 3.9; in [9], 0.95.
Regarding `CC(C)(C)S(=O)(=O)c1cc(NCc2ccco2)c(S(=O)(=O)[O-])cc1S(N)(=O)=O.[K+]`, the Diuretic activity in assay [5] stood at 2.5 mL/kg. Besides, the Saluretic activity in assay [6] is 4.3 m equiv 5hr-1 kg-1; in assay [7], 1.8 m equiv 5hr-1 kg-1; in assay [10], 3.3 m equiv 5hr-1 kg-1.
The like results for `C1CCC(NC2CCCCC2)CC1.NS(=O)(=O)c1cc(S(=O)(=O)O)c(NCc2ccco2)cc1Oc1ccccc1` were, in that order, 0.9 mL/kg, 0.8 m equiv 5hr-1 kg-1, 1 m equiv 5hr-1 kg-1 and 0.7 m equiv 5hr-1 kg-1.
The matching figures for `CN(c1ccccc1)c1cc(NCc2ccco2)c(S(=O)(=O)[O-])cc1S(=O)(=O)N(C)C.[K+]`: 1.6 mL/kg, 1.5 m equiv 5hr-1 kg-1, 1.2 m equiv 5hr-1 kg-1 and 1 m equiv 5hr-1 kg-1.
In turn, `CNS(=O)(=O)c1cc(S(=O)(=O)[O-])c(NCc2ccco2)cc1N(C)c1ccccc1.[K+]` showed a Diuretic activity in assay [5] of 1.3 mL/kg. The Saluretic activity in [6] stood at 1.8 m equiv 5hr-1 kg-1; in assay [7] it was 1.4 m equiv 5hr-1 kg-1; in assay [10], 1.2 m equiv 5hr-1 kg-1.
With `CCN(c1ccccc1)c1cc(NCc2ccco2)c(S(=O)(=O)[O-])cc1S(N)(=O)=O.[Na+]`, in assay [5], the Diuretic activity came to 0.8 mL/kg. Besides, the figures for the Saluretic activity in assay [6], in assay [7] and in [10] were 0.3 m equiv 5hr-1 kg-1, 1 m equiv 5hr-1 kg-1 and 0.4 m equiv 5hr-1 kg-1, respectively.
The matching figures for `NS(=O)(=O)c1cc(S(=O)(=O)[O-])c(NCc2ccc3c(c2)OCO3)cc1Cl.[Na+]`: 0.4 mL/kg, 0.3 m equiv 5hr-1 kg-1, 0.3 m equiv 5hr-1 kg-1 and 0.4 m equiv 5hr-1 kg-1.
Turning to `NS(=O)(=O)c1cc(S(=O)(=O)[O-])c(NCc2ccco2)cc1S(=O)(=O)CC1CCCCC1.[Na+]`, in assay [5], the Diuretic activity came to 4.6 mL/kg. The Saluretic activity in [6] was 10.7 m equiv 5hr-1 kg-1; in assay [7], 2.7 m equiv 5hr-1 kg-1; in [10], 8.8 m equiv 5hr-1 kg-1.
In assay [5], `NC(N)=NC(=O)c1nc(Cl)c(N)nc1N.NS(=O)(=O)c1cc(S(=O)(=O)O)c(NCc2ccco2)cc1Oc1ccccc1` showed a Diuretic activity of 1.9 mL/kg. Further, the figures for the Saluretic activity in [6], in [7] and in [10] were 2.7 m equiv 5hr-1 kg-1, 0.3 m equiv 5hr-1 kg-1 and 3.7 m equiv 5hr-1 kg-1, respectively.

These data come from ChEMBL document CHEMBL1122273, “5-sulfamoylorthanilic acids, a sulfonamide series with salidiuretic activity” (J Med Chem, 1983).
